The source made the active and inactive calls. The rule behind the calls is not given here.
Experiments:
Aedes aegypti [1] = assay: Insecticidal activity against five days old adult Aedes aegypti Mombasa assessed as mortality at 2 mM applied topically on upper part of pronotum after 48 hrs (reference value: 3 to 12%); assay type: functional; settings: topical
Aedes aegypti [2] = assay: Inhibition of recombinant full length Aedes aegypti AChE1 expressed in baculovirus-infected Sf9 insect cells at 1 mM using acetylthiocholine iodide as substrate measured over 60 secs by Ellman's method
Outline: (§1)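 Secreted, non-purified recombinant enzyme in growth medium, tested as enzyme source. Ellman assay at 30 °C in 0.1 M phosphate buffer pH 7.4 with 0.2 mM DTNB and 1 mM acetylthiocholine iodide; A412 followed over 60 s. Compound (100 mM DMSO stock) tested at eight concentrations, maximum 1 mM. Activity set relative to eight uninhibited controls per plate; IC50 from three-parameter variable-slope fit; 2-3 independent replicates.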

[3] = Selectivity ratio of IC50 for recombinant human AChE expressed in HEK293F cells to IC50 for recombinant full length Anopheles gambiae AChE1 expressed in baculovirus-infected Sf9 insect cells
Outline: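 Ratio of the hAChE IC50 divided by the higher of the AgAChE1 or AaAChE1 IC50. Each IC50 came from an Ellman assay (1 mM acetylthiocholine, 0.2 mM DTNB, pH 7.4, 30 °C) with eight concentrations up to 1 mM, using 2-3 replicates.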

Aedes aegypti [4] = assay: Insecticidal activity against five days old adult Aedes aegypti Mombasa assessed as mortality at 0.2 nmol applied topically on upper part of pronotum after 24 hrs; assay type: functional
Aedes aegypti [5] = assay: Insecticidal activity against five days old adult Aedes aegypti Mombasa assessed as mortality at 10 mM applied topically on upper part of pronotum after 48 hrs (reference value: 3 to 15%); assay type: functional; settings: topical
Aedes aegypti [6] = assay: Insecticidal activity against 3rd instar larvae of Aedes aegypti Mombasa assessed as mortality at 50 uM administered via de-chlorinated tap water after 24 hrs; assay type: functional
Outline: (§2)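 Kenyan strains were reared at 27-28 °C, about 80% humidity, 12/12 h light. Per compound and concentration, 25 third-instar larvae were placed in 100 ml de-chlorinated water containing the compound and kept under insectary conditions. The negative control was plain water; the positive control was propoxur at 25 µM. Mortality was scored at 24 h; 75 treated and 50 control larvae in total.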

Anopheles gambiae [7] = assay: Insecticidal activity against five days old adult Anopheles gambiae Kisumu assessed as mortality at 1 nmol applied topically on upper part of pronotum after 24 hrs; assay type: functional
Aedes aegypti [8] = assay: Insecticidal activity against 3rd instar larvae of Aedes aegypti Mombasa assessed as mortality at 500 uM administered via de-chlorinated tap water after 24 hrs; assay type: functional; outline: as §2
Aedes aegypti [9] = assay: Insecticidal activity against 3rd instar larvae of Aedes aegypti Mombasa assessed as mortality at 50 uM administered via de-chlorinated tap water after 48 hrs (reference value: 0 to 4%); assay type: functional
Anopheles gambiae [10] = assay: Insecticidal activity against 3rd instar larvae of Anopheles gambiae Kisumu assessed as mortality at 500 uM administered via de-chlorinated tap water after 48 hrs; assay type: functional
Aedes aegypti [11] = assay: Insecticidal activity against five days old adult Aedes aegypti Mombasa assessed as mortality at 10 nmol applied topically on upper part of pronotum after 24 hrs; assay type: functional
Anopheles gambiae [12] = assay: Insecticidal activity against five days old adult Anopheles gambiae Kisumu assessed as mortality at 100 mM applied topically on upper part of pronotum after 48 hrs (reference value: 15 to 24%); assay type: functional; settings: topical
Anopheles gambiae [13] = assay: Insecticidal activity against 3rd instar larvae of Anopheles gambiae Kisumu assessed as mortality at 50 uM administered via de-chlorinated tap water after 24 hrs; assay type: functional; outline: as §2
Anopheles gambiae [14] = assay: Insecticidal activity against 3rd instar larvae of Anopheles gambiae Kisumu assessed as mortality at 50 uM administered via de-chlorinated tap water after 48 hrs; assay type: functional
Acetylcholinesterase [15] = molecular target: T1, Acetylcholinesterase (Homo sapiens, UniProt P22303); assay: Inhibition of recombinant human AChE expressed in HEK293F cells using acetylthiocholine iodide as substrate measured over 60 secs by Ellman's method; design: species or system HEK293
Acetylcholinesterase [16] = molecular target: T2, Acetylcholinesterase (Anopheles gambiae, UniProt Q869C3); assay: (§3) Inhibition of recombinant full length Anopheles gambiae AChE1 expressed in baculovirus-infected Sf9 insect cells using acetylthiocholine iodide as substrate measured over 60 secs by Ellman's method
[17] = molecular target: Acetylcholinesterase (Anopheles gambiae) (UniProt Q869C3); assay: as §3
Anopheles gambiae [18] = assay: Insecticidal activity against five days old adult Anopheles gambiae Kisumu assessed as mortality at 2 mM applied topically on upper part of pronotum after 48 hrs (reference value: 13 to 38%); assay type: functional; settings: topical
Acetylcholinesterase [19] = molecular target: T2, Acetylcholinesterase; assay: Inhibition of AChE1 in Anopheles gambiae body extract using acetylthiocholine iodide as substrate measured over 60 secs by Ellman's method
Anopheles gambiae [20] = assay: Insecticidal activity against 3rd instar larvae of Anopheles gambiae Kisumu assessed as mortality at 500 uM administered via de-chlorinated tap water after 24 hrs; assay type: functional; outline: as §2
Aedes aegypti [21] = assay: Insecticidal activity against five days old adult Aedes aegypti Mombasa assessed as mortality at 10 mM applied topically on upper part of pronotum after 24 hrs (reference value: 3 to 15%); assay type: functional; settings: topical
Anopheles gambiae [22] = assay: Insecticidal activity against five days old adult Anopheles gambiae Kisumu assessed as mortality at 10 mM applied topically on upper part of pronotum after 24 hrs (reference value: 8 to 16%); assay type: functional; settings: topical
Acetylcholinesterase [23] = molecular target: T2, Acetylcholinesterase; assay: Inhibition of AChE1 in Anopheles gambiae head extract using acetylthiocholine iodide as substrate measured over 60 secs by Ellman's method
Anopheles gambiae [24] = assay: Insecticidal activity against five days old adult Anopheles gambiae Kisumu assessed as mortality at 100 mM applied topically on upper part of pronotum after 24 hrs (reference value: 9 to 10%); assay type: functional; settings: topical
Aedes aegypti [25] = assay: Insecticidal activity against five days old adult Aedes aegypti Mombasa assessed as mortality at 100 mM applied topically on upper part of pronotum after 24 hrs (reference value: 3%); assay type: functional; settings: topical
Aedes aegypti [26] = assay: Insecticidal activity against five days old adult Aedes aegypti Mombasa assessed as mortality at 1 nmol applied topically on upper part of pronotum after 24 hrs; assay type: functional
Aedes aegypti [27] = assay: Insecticidal activity against five days old adult Aedes aegypti Mombasa assessed as mortality at 2 mM applied topically on upper part of pronotum after 24 hrs (reference value: 2 to 10%); assay type: functional; settings: topical
Aedes aegypti [28] = assay: Insecticidal activity against five days old adult Aedes aegypti Mombasa assessed as mortality at 100 mM applied topically on upper part of pronotum after 48 hrs (reference value: 7 to 8%); assay type: functional; settings: topical
[29] = molecular target: Acetylcholinesterase (Anopheles gambiae) (UniProt Q869C3); assay: Inhibition of recombinant full length Anopheles gambiae AChE1 expressed in baculovirus-infected Sf9 insect cells at 1 mM using acetylthiocholine iodide as substrate measured over 60 secs by Ellman's method; outline: as §1
Aedes aegypti [30] = assay: (§4) Inhibition of recombinant full length Aedes aegypti AChE1 expressed in baculovirus-infected Sf9 insect cells using acetylthiocholine iodide as substrate measured over 60 secs by Ellman's method; outline: as §1
[31] = as §4; outline: as §1
Anopheles gambiae [32] = assay: Insecticidal activity against five days old adult Anopheles gambiae Kisumu assessed as mortality at 0.2 nmol applied topically on upper part of pronotum after 24 hrs; assay type: functional
Acetylcholinesterase [33] = molecular target: Acetylcholinesterase (Anopheles gambiae, UniProt Q869C3, G122S); assay: Inhibition of recombinant full length Anopheles gambiae AChE1 G122S mutant expressed in baculovirus-infected Sf9 insect cells using acetylthiocholine iodide as substrate measured over 60 secs by Ellman's method
Anopheles gambiae [34] = assay: Insecticidal activity against five days old adult Anopheles gambiae Kisumu assessed as mortality at 10 nmol applied topically on upper part of pronotum after 24 hrs; assay type: functional
Aedes aegypti [35] = assay: Insecticidal activity against 3rd instar larvae of Aedes aegypti Mombasa assessed as mortality at 500 uM administered via de-chlorinated tap water after 48 hrs (reference value: 0 to 2%); assay type: functional
Anopheles gambiae [36] = assay: Insecticidal activity against five days old adult Anopheles gambiae Kisumu assessed as mortality at 2 mM applied topically on upper part of pronotum after 24 hrs (reference value: 3 to 17%); assay type: functional; settings: topical
Anopheles gambiae [37] = assay: Insecticidal activity against five days old adult Anopheles gambiae Kisumu assessed as mortality at 10 mM applied topically on upper part of pronotum after 48 hrs (reference value: 14 to 22%); assay type: functional; settings: topical
Anopheles gambiae [38] = assay: Insecticidal activity against five days old adult Anopheles gambiae Kisumu assessed as mortality at 0.01 nmol applied topically on upper part of pronotum after 24 hrs; assay type: functional
Anopheles gambiae [39] = assay: Insecticidal activity against five days old adult Anopheles gambiae Kisumu assessed as mortality at 0.1 mM applied topically on upper part of pronotum after 24 hrs (reference value: 0%); assay type: functional; settings: topical
Aedes aegypti [40] = assay: Insecticidal activity against 3rd instar larvae of Aedes aegypti Mombasa assessed as mortality at 300 uM administered via de-chlorinated tap water after 24 hrs; assay type: functional; outline: as §2
Aedes aegypti [41] = assay: Insecticidal activity against 3rd instar larvae of Aedes aegypti Mombasa assessed as mortality at 300 uM administered via de-chlorinated tap water after 48 hrs (reference value: 0%); assay type: functional
Anopheles gambiae [42] = assay: Insecticidal activity against 3rd instar larvae of Anopheles gambiae Kisumu assessed as mortality at 300 uM administered via de-chlorinated tap water after 24 hrs; assay type: functional; outline: as §2
Anopheles gambiae [43] = assay: Insecticidal activity against 3rd instar larvae of Anopheles gambiae Kisumu assessed as mortality at 300 uM administered via de-chlorinated tap water after 48 hrs; assay type: functional
[44] = tested on: Acetylcholinesterase (Anopheles gambiae), Q869C3 [G122S]; assay: Inhibition of recombinant full length Anopheles gambiae AChE1 G122S mutant expressed in baculovirus-infected Sf9 insect cells up to 1 mM using acetylthiocholine iodide as substrate measured over 60 secs by Ellman's method; outline: as §1
Acetylcholinesterase [45] = molecular target: T1, Acetylcholinesterase; assay: Inhibition of recombinant human AChE expressed in HEK293F cells up to 1 mM using acetylthiocholine iodide as substrate measured over 60 secs by Ellman's method; settings: HEK293; outline: as §1
Anopheles gambiae [46] = assay: Insecticidal activity against five days old adult Anopheles gambiae Kisumu assessed as mortality at 6.25 ng applied topically on upper part of pronotum after 24 hrs; assay type: functional
Anopheles gambiae [47] = assay: Insecticidal activity against 3rd instar larvae of Anopheles gambiae Kisumu assessed as mortality at 25 uM administered via de-chlorinated tap water after 48 hrs; assay type: functional
Anopheles gambiae [48] = assay: Insecticidal activity against 3rd instar larvae of Anopheles gambiae Kisumu assessed as mortality at 25 uM administered via de-chlorinated tap water after 24 hrs; assay type: functional; outline: as §2

SMILES | mortality at 2000 µM (Aedes aegypti [1]) | inhibition (Aedes aegypti [2]) | Ratio IC50 [3] | mortality (Aedes aegypti [4]) | mortality at 10000 µM (Aedes aegypti [5]) | mortality at 50 µM (Aedes aegypti [6]) | mortality (Anopheles gambiae [7]) | mortality at 500 µM (Aedes aegypti [8]) | mortality at 50 µM (Aedes aegypti [9]) | mortality at 500 µM (Anopheles gambiae [10]) | mortality at 50 µM (Anopheles gambiae [13]) | mortality at 50 µM (Anopheles gambiae [14]) | IC50 (Acetylcholinesterase [15]) | IC50 (Acetylcholinesterase [16]) | IC50 (Acetylcholinesterase [19]) | mortality at 500 µM (Anopheles gambiae [20]) | mortality at 10000 µM (Aedes aegypti [21]) | mortality at 10000 µM (Anopheles gambiae [22]) | IC50 (Acetylcholinesterase [23]) | mortality (Aedes aegypti [26]) | also measured
COc1ccccc1NC(=S)NCCN(C)C | 13% | 50% | 17 | 8% | 15% | 7% | 0% | 5% | 7% | 3% | 5% | 7% | 120 µM | 7.1 µM | 7.6 µM | 3% | 10% | 9% | 7.1 µM | 10% | mortality (Aedes aegypti [11]): 10%; mortality at 100000 µM (Anopheles gambiae [12]): 73%; inhibition [17]: Dose-dependent effect; mortality at 2000 µM (Anopheles gambiae [18]): 23%; mortality at 100000 µM (Anopheles gambiae [24]): 61%; mortality at 100000 µM (Aedes aegypti [25]): 10%; mortality at 2000 µM (Aedes aegypti [27]): 8%; mortality at 100000 µM (Aedes aegypti [28]): 18%; inhibition [29]: 50%; inhibition (Aedes aegypti [30]): Dose-dependent effect; IC50 [31]: 6 µM; mortality (Anopheles gambiae [32]): 16%; IC50 (Acetylcholinesterase [33]): 50 µM; mortality (Anopheles gambiae [34]): 57%; mortality at 500 µM (Aedes aegypti [35]): 7%; mortality at 2000 µM (Anopheles gambiae [36]): 16%; mortality at 10000 µM (Anopheles gambiae [37]): 20%
COc1ccc(NC(=S)NCCN2CCOCC2)cc1Cl | 5% | – | 117 | 5% | 10% | 8% | 70% | 97% | 13% | 100% | 1% | 3% | 14 µM | 0.12 µM | 0.15 µM | 100% | 3% | 72% | 0.19 µM | 0% | mortality (Anopheles gambiae [38]): 0%; mortality at 100 µM (Anopheles gambiae [39]): 0%; mortality at 300 µM (Aedes aegypti [40]): 64%; mortality at 300 µM (Aedes aegypti [41]): 80%; mortality at 300 µM (Anopheles gambiae [42]): 100%; mortality at 2000 µM (Aedes aegypti [27]): 5%; IC50 [31]: 0.09 µM; mortality (Anopheles gambiae [32]): 22%; IC50 (Acetylcholinesterase [33]): 84 µM; mortality at 300 µM (Anopheles gambiae [43]): 100%; mortality at 500 µM (Aedes aegypti [35]): 100%; mortality at 2000 µM (Anopheles gambiae [36]): 22%; mortality at 10000 µM (Anopheles gambiae [37]): 77%
S=C(NCCN1CCOCC1)Nc1ccc(Cl)cc1 | – | inactive | – | – | – | – | – | – | – | – | – | – | – | – | – | – | – | – | – | – | inhibition [44]: inactive; inhibition [29]: inactive; inhibition (Acetylcholinesterase [45]): inactive
CNC(=O)Oc1ccccc1OC(C)C [PROPOXUR] | – | – | – | – | – | – | – | – | – | – | – | – | – | – | – | – | – | – | – | – | mortality (Anopheles gambiae [46]): 100%; mortality at 25 µM (Anopheles gambiae [47]): 100%; mortality at 25 µM (Anopheles gambiae [48]): 100%
